According to ChEMBL document CHEMBL1123901, “Inhibition of delayed hypersensitivity reactions by cinnamyl 1-thioglycosides” (J Med Chem, 1987):

Legend:
Format in all cases: functional
[1] = organism: Cavia porcellus; assay: Effect on guinea pig T cell proliferation was tested by measuring the incorporation of [3H]thymidine uptake at the concentration of 250 uM
In short: (§1)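 Strain 2 female guinea pigs were immunized with 100 μg OVA in CFA split over the footpads. At day 14 they received mineral oil ip, and the exudate was collected 4 days later. T cells were enriched on nylon wool. 2×10^5 cells per well were cultured with 10% irradiated (2100 rads) exudate cells, OVA (10 μg/mL) and compound, for 72 h at 37 °C in 5% CO2. [3H]thymidine (1 μCi) was added 18-24 h before harvest. Triplicate wells; mean Δcpm ± SD.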

[2] = organism: Cavia porcellus; assay: Inhibitory activity against [3H]thymidine uptake by cinnamyl 1-thioglycosides in guinea pig T cell proliferation; in short: as §1
[3] = organism: Cavia porcellus; assay: Effect on guinea pig T cell proliferation was tested by measuring the incorporation of [3H]-thymidine uptake at the concentration of 100 uM; in short: as §1
[4] = organism: Cavia porcellus; assay: Effect on guinea pig T cell proliferation was tested by measuring the incorporation of [3H]thymidine uptake at the concentration of 750 uM; in short: as §1
[5] = organism: Cavia porcellus; assay: Effect on guinea pig T cell proliferation was tested by measuring the incorporation of [3H]thymidine uptake at the concentration of 1000 uM; in short: as §1
[6] = organism: Cavia porcellus; assay: Effect on guinea pig T cell proliferation was tested by measuring the incorporation of [3H]thymidine uptake at the concentration of 500 uM; in short: as §1
[7] = organism: Cavia porcellus; assay: Effect on guinea pig T cell proliferation was tested by measuring the incorporation of [3H]-thymidine uptake at the concentration of 0 uM; in short: as §1
[8] = organism: Cavia porcellus; assay: Effect on guinea pig T cell proliferation was tested by measuring the incorporation of [3H]thymidine uptake at the concentration of 10 uM; in short: as §1

Structure (SMILES)	Activity [1]	IC50 ([2]; Cavia porcellus, T-cell, 72 h) [µM]	Activity [3]	Activity [4]	Activity [5]	Activity [6]	Activity [7]	Activity [8]	IC50 ([2]; t-cell) [µM]	IC50 ([2]; Cavia porcellus, T-cell) [µM]
COCC1OC(SC/C=C/c2ccccc2)C(O)C(O)C1O (stereo unspecified)	1.23 Δcpm x10e-3	41	36.2 Δcpm x10e-3	0 Δcpm x 10^-3	0 Δcpm x10e-3	0 Δcpm x10e-3	88 Δcpm x10e-3	97 Δcpm x10e-3		
NCC1OC(SC/C=C/c2ccccc2)C(O)C(O)C1O (stereo unspecified)	71.1 Δcpm x10e-3		101 Δcpm x10e-3	0.02 Δcpm x 10^-3	0.01 Δcpm x10e-3	1.23 Δcpm x10e-3	81 Δcpm x10e-3	120 Δcpm x10e-3		
O=C(CCCCC1CCSS1)NCC1OC(SC/C=C/c2ccccc2)C(O)C(O)C1O (stereo unspecified)	0 Δcpm x10e-3		2.97 Δcpm x10e-3	0 Δcpm x 10^-3	0.08 Δcpm x10e-3	0 Δcpm x10e-3	93.2 Δcpm x10e-3	75.2 Δcpm x10e-3		
CC(=O)NCC1OC(SC/C=C/c2ccccc2)C(O)C(O)C1O (stereo unspecified)	52.9 Δcpm x10e-3		66.6 Δcpm x10e-3	38.8 Δcpm x 10^-3	36 Δcpm x10e-3	39.3 Δcpm x10e-3	79.8 Δcpm x10e-3	70.7 Δcpm x10e-3		
CC1OC(SC/C=C/c2ccccc2)C(O)C(O)C1O (stereo in doubt; 6)	59.7 Δcpm x10e-3		101 Δcpm x10e-3	12.8 Δcpm x 10^-3	5.97 Δcpm x10e-3	36.4 Δcpm x10e-3	93.5 Δcpm x10e-3	115 Δcpm x10e-3	750	
CCCC(=O)NCC1OC(SC/C=C/c2ccccc2)C(O)C(O)C1O (stereo unspecified)	1.73 Δcpm x10e-3		45 Δcpm x10e-3	0 Δcpm x 10^-3	0.07 Δcpm x10e-3	0 Δcpm x10e-3	85.8 Δcpm x10e-3	68.4 Δcpm x10e-3		
OCC1OC(SC/C=C/c2ccccc2)C(O)C(O)C1O (stereo in doubt; 3)	67.8 Δcpm x10e-3	871	66.7 Δcpm x10e-3	38.4 Δcpm x 10^-3	42 Δcpm x10e-3	62.7 Δcpm x10e-3	80.3 Δcpm x10e-3	75.3 Δcpm x10e-3		
OCC1OC(SCCCc2ccccc2)C(O)C(O)C1O (stereo unspecified)	39.7 Δcpm x10e-3	402	59 Δcpm x10e-3	18.5 Δcpm x 10^-3	0 Δcpm x10e-3	34.2 Δcpm x10e-3	72.8 Δcpm x10e-3	70.3 Δcpm x10e-3		
OCC1OC(OCC2OC(SCC=Cc3ccccc3)C(O)C(O)C2O)C(O)C(O)C1O (stereo unspecified)	34.1 Δcpm x10e-3		54.9 Δcpm x10e-3	13.04 µM	3.85 Δcpm x10e-3	28.9 Δcpm x10e-3	86.9 Δcpm x10e-3	64.2 Δcpm x10e-3		340
CC1OC(SC/C=C/c2ccccc2)C(O)C(O)C1O (stereo in doubt; 5)	109 Δcpm x10e-3		130 Δcpm x10e-3	31.8 Δcpm x 10^-3	17.5 Δcpm x10e-3	66.6 Δcpm x10e-3	147 Δcpm x10e-3	144 Δcpm x10e-3	525	
